Test results published in ChEMBL document CHEMBL4364268, “Carvacrol prodrugs as novel antimicrobial agents” (Eur J Med Chem, 2019).
Values after ≈ are worked out from the molar mass of the structure shown.

Key:
Candida albicans [1] = assay: Antifungal activity against Candida albicans after 24 hrs by EUCAST method; type: functional
[2] = n-Octanol/water partition coefficient, log P of compound by HPLC analysis; type: physicochemical
[3] = Stability in human plasma by HPLC analysis; type: ADME, cell-free
How it was run: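 Compound stock was added to 80% human plasma (diluted with 0.02 M phosphate buffer, pH 7.4) at 37 °C. Samples taken over time were stopped with 0.01 M HCl in methanol and centrifuged 5 min at 5000 g. Supernatant was analysed by HPLC-UV at 274 nm (C18, water/ACN + 0.1% TFA, isocratic, 1 mL/min).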

[4] = Aqueous solubility of compound at 50 mg after 1 hr by HPLC analysis; type: physicochemical; details: water
Nakaseomyces glabratus = assay: Antifungal activity against Candida glabrata ATCC 2001 assessed as zone of inhibition by disc diffusion method; type: functional
How it was run: (§1)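 Disc diffusion on potato dextrose medium with 0.8% agar against Candida strains. Fluconazole and amphotericin B served as positive controls. Inhibition zone was measured in mm.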

Candida albicans [5] = assay: Antifungal activity against Candida albicans ATCC 10231 assessed as zone of inhibition by disc diffusion method; type: functional; how it was run: as §1
Candida tropicalis = assay: Antifungal activity against Candida tropicalis KUEN 1025 assessed as zone of inhibition by disc diffusion method; type: functional; how it was run: as §1
Candida parapsilosis = assay: Antifungal activity against Candida parapsilosis ATCC 22019 assessed as zone of inhibition by disc diffusion method; type: functional; how it was run: as §1
Candida dubliniensis = assay: Antifungal activity against Candida dubliniensis CBS7987 assessed as zone of inhibition by disc diffusion method; type: functional; how it was run: as §1
Blood = assay: Antioxidant activity in human blood assessed as total antioxidant capacity at 10 uM after 48 hrs (reference value: 6.3 +/- 0.5); type: functional
Streptococcus pyogenes = assay: Antibacterial activity against Streptococcus pyogenes incubated for 18 to 24 hrs by CLSI-based broth microdilution method; type: functional
Streptococcus pneumoniae = assay: Antibacterial activity against Streptococcus pneumoniae incubated for 18 to 24 hrs by CLSI-based broth microdilution method; type: functional
Staphylococcus aureus = assay: Antibacterial activity against Staphylococcus aureus incubated for 18 to 24 hrs by CLSI-based broth microdilution method; type: functional
Pseudomonas aeruginosa = assay: Antibacterial activity against Pseudomonas aeruginosa incubated for 18 to 24 hrs by CLSI-based broth microdilution method; type: functional
Enterococcus faecalis = assay: Antibacterial activity against Enterococcus faecalis incubated for 18 to 24 hrs by CLSI-based broth microdilution method; type: functional
Klebsiella pneumoniae = assay: Antibacterial activity against Klebsiella pneumoniae incubated for 18 to 24 hrs by CLSI-based broth microdilution method; type: functional
[6] = tested on: Staphylococcus epidermidis; assay: Antibacterial activity against Staphylococcus epidermidis incubated for 18 to 24 hrs by CLSI-based broth microdilution method; type: functional
Escherichia coli = assay: Antibacterial activity against Escherichia coli incubated for 18 to 24 hrs by CLSI-based broth microdilution method; type: functional
Streptococcus agalactiae = assay: Antibacterial activity against Streptococcus agalactiae incubated for 18 to 24 hrs by CLSI-based broth microdilution method; type: functional
Acinetobacter baumannii = assay: Antibacterial activity against Acinetobacter baumannii incubated for 18 to 24 hrs by CLSI-based broth microdilution method; type: functional

Q: Which MIC (Candida albicans [1]) does the source give for `Cc1ccc(C(C)C)cc1OC(=O)CCC(=O)N[C@@H](CCCNC(=N)N)C(=O)O` here?
A: The MIC was greater than 6400 µg/mL.

Q: Which MIC (Candida albicans [1]) does the source give for `Cc1ccc(C(C)C)cc1OC(=O)CCC(=O)N[C@@H](CCCCN)C(=O)O` here?
A: Its MIC is greater than 6400 µg/mL.

Q: With `Cc1ccc(C(C)C)cc1OC(=O)CCCC(=O)NCC(=O)O` as the compound, how does the MIC (Candida albicans [1]) read?
A: The MIC was greater than 6400 µg/mL.

Q: Which MIC (Candida albicans [1]) does the source give for `Cc1ccc(C(C)C)cc1OC(=O)CCCC(=O)O` here?
A: Its MIC is greater than 6400 µg/mL.

Q: With `Cc1ccc(C(C)C)cc1OC(=O)CCC(=O)NCC(=O)O` as the compound, how does the MIC (Candida albicans [1]) read?
A: Its MIC is 6400 µg/mL (≈ 20800 µM).

Q: For `Cc1ccc(C(C)C)cc1OC(=O)CCCC(=O)N[C@@H](CCCNC(=N)N)C(=O)O`, which MIC (Candida albicans [1]) is on record?
A: The MIC was greater than 6400 µg/mL.

Q: For `Cc1ccc(C(C)C)cc1OC(=O)CCC(=O)N[C@@H](Cc1c[nH]cn1)C(=O)O`, which MIC (Candida albicans [1]) is on record?
A: The MIC was greater than 6400 µg/mL.

Q: What about the logP [2] of the same compound?
A: The logP was less than 2.4.

Q: For `Cc1ccc(C(C)C)cc1OC(=O)CCCC(=O)N[C@@H](CCCCN)C(=O)O`, which MIC (Candida albicans [1]) is on record?
A: The MIC was greater than 6400 µg/mL.

Q: For `CC(C)=CCC[C@@H](C)CC(=O)Oc1cc(C(C)C)ccc1C`, which MIC (Candida albicans [1]) is on record?
A: The MIC was greater than 6400 µg/mL.

Q: Which MIC (Candida albicans [1]) does the source give for `CC(C)=CC(=O)Oc1cc(C(C)C)ccc1C` here?
A: The MIC was greater than 6400 µg/mL.

Q: With `CC(C)=CCOc1cc(C(C)C)ccc1C` as the compound, how does the K [3] read?
A: Its K is 0.0294 h⁻¹.

Q: For `Cc1ccc(C(C)C)cc1OC(=O)CCC(=O)NCCN.Cl`, which MIC (Candida albicans [1]) is on record?
A: The MIC was 3200 µg/mL.

Q: With `Cc1ccc(C(C)C)cc1OC(=O)CCCC(=O)N[C@@H](Cc1c[nH]cn1)C(=O)O` as the compound, how does the MIC (Candida albicans [1]) read?
A: Its MIC is greater than 6400 µg/mL.

Q: And the solubility at 1 h [4]?
A: Its solubility at 1 h is 3330 µg/mL (≈ 8300 µM).

Q: What about the logP [2] of the same compound?
A: Its logP is less than 2.4.

Q: Which MIC (Candida albicans [1]) does the source give for `Cc1ccc(C(C)C)cc1OC(=O)CCC(=O)NCCN(C)C.Cl` here?
A: Its MIC is greater than 6400 µg/mL.

Q: For `CC(C)=CCC/C(C)=C/COc1cc(C(C)C)ccc1C`, which K [3] is on record?
A: Its K is 0.1716 h⁻¹.

Q: With `Cc1ccc(C(C)C)cc1OC(=O)CCCC(=O)NCCN.Cl` as the compound, how does the MIC (Candida albicans [1]) read?
A: The MIC was greater than 6400 µg/mL.

Q: Which MIC (Candida albicans [1]) does the source give for `CC(C)=CCC/C(C)=C/C(=O)Oc1cc(C(C)C)ccc1C` here?
A: The MIC was greater than 6400 µg/mL.

Q: With `CC(C)=CCC/C(C)=C/CC/C(C)=C/COc1cc(C(C)C)ccc1C` as the compound, how does the MIC (Candida albicans [1]) read?
A: The MIC was greater than 6400 µg/mL.

Q: With `Cc1ccc(C(C)C)cc1OC(=O)CCCC(=O)NCCN(C)C.Cl` as the compound, how does the MIC (Candida albicans [1]) read?
A: Its MIC is greater than 6400 µg/mL.

Q: Which “inhibition zone (IZ)” value (Nakaseomyces glabratus) does the source give for `C[C@@H]1[C@H](O)[C@@H](C)/C=C/C=C/C=C/C=C/C=C/C=C/C=C/[C@H](O[C@@H]2O[C@H](C)[C@@H](O)[C@H](N)[C@@H]2O)C[C@@H]2O[C@](O)(C[C@@H](O)C[C@@H](O)[C@H](O)CC[C@@H](O)C[C@@H](O)CC(=O)O[C@H]1C)C[C@H](O)[C@H]2C(=O)O` [AMPHOTERICIN B] here?
A: Its value is 12 mm.

Q: What about the “inhibition zone (IZ)” value (Candida albicans [5]) of the same compound?
A: The value was 10 mm.

Q: And the “inhibition zone (IZ)” value (Candida tropicalis)?
A: The value was 10 mm.

Q: What about the “inhibition zone (IZ)” value (Candida parapsilosis) of the same compound?
A: Its value is 9 mm.

Q: What about the “inhibition zone (IZ)” value (Candida dubliniensis) of the same compound?
A: Its value is 10 mm.

Q: For `O=C1O[C@H]([C@@H](O)CO)C(O)=C1O` [ASCORBIC ACID], which Activity (Blood) is on record?
A: The Activity was 19.4.

Q: For `Cc1ccc(C(C)C)cc1O` [CARVACROL], which MIC (Streptococcus pyogenes) is on record?
A: The MIC was 64 to 256 µg/mL (≈ 426 to 1700 µM).

Q: What about the MIC50 (Streptococcus pyogenes) of the same compound?
A: Its MIC50 is 128 µg/mL (≈ 852 µM).

Q: And the MIC90 (Streptococcus pyogenes)?
A: The MIC90 was 256 µg/mL (≈ 1700 µM).

Q: And the “inhibition zone (IZ)” value (Nakaseomyces glabratus)?
A: Its value is 8 mm.

Q: And the MIC (Streptococcus pneumoniae)?
A: The MIC was 64 to 256 µg/mL (≈ 426 to 1700 µM).

Q: And the MIC50 (Streptococcus pneumoniae)?
A: Its MIC50 is 128 µg/mL (≈ 852 µM).

Q: What about the MIC90 (Streptococcus pneumoniae) of the same compound?
A: The MIC90 was 256 µg/mL (≈ 1700 µM).

Q: And the MIC (Staphylococcus aureus)?
A: Its MIC is 256 µg/mL (≈ 1700 µM).

Q: And the MIC50 (Staphylococcus aureus)?
A: The MIC50 was 256 µg/mL (≈ 1700 µM).

Q: And the MIC90 (Staphylococcus aureus)?
A: Its MIC90 is 256 µg/mL (≈ 1700 µM).

Q: What about the “inhibition zone (IZ)” value (Candida albicans [5]) of the same compound?
A: Its value is 9 mm.

Q: And the “inhibition zone (IZ)” value (Candida tropicalis)?
A: The value was 10 mm.

Q: And the MIC (Pseudomonas aeruginosa)?
A: Its MIC is no less than 512 µg/mL.

Q: And the MIC50 (Pseudomonas aeruginosa)?
A: Its MIC50 is greater than 512 µg/mL.

Q: And the MIC90 (Pseudomonas aeruginosa)?
A: Its MIC90 is greater than 512 µg/mL.

Q: And the MIC (Enterococcus faecalis)?
A: The MIC was 128 to 512 µg/mL (≈ 852 to 3410 µM).

Q: And the MIC50 (Enterococcus faecalis)?
A: Its MIC50 is 256 µg/mL (≈ 1700 µM).

Q: What about the MIC90 (Enterococcus faecalis) of the same compound?
A: Its MIC90 is 256 µg/mL (≈ 1700 µM).

Q: And the MIC (Klebsiella pneumoniae)?
A: The MIC was 512 µg/mL (≈ 3410 µM).

Q: And the MIC50 (Klebsiella pneumoniae)?
A: The MIC50 was 512 µg/mL (≈ 3410 µM).

Q: What about the MIC90 (Klebsiella pneumoniae) of the same compound?
A: The MIC90 was 512 µg/mL (≈ 3410 µM).

Q: And the MIC [6]?
A: The MIC was 256 µg/mL (≈ 1700 µM).

Q: What about the MIC50 [6] of the same compound?
A: The MIC50 was 256 µg/mL (≈ 1700 µM).

Q: What about the MIC90 [6] of the same compound?
A: Its MIC90 is 256 µg/mL (≈ 1700 µM).

Q: And the “inhibition zone (IZ)” value (Candida parapsilosis)?
A: Its value is 7 mm.

Q: What about the MIC (Escherichia coli) of the same compound?
A: The MIC was 256 µg/mL (≈ 1700 µM).

Q: And the MIC50 (Escherichia coli)?
A: The MIC50 was 256 µg/mL (≈ 1700 µM).

Q: And the MIC90 (Escherichia coli)?
A: Its MIC90 is 256 µg/mL (≈ 1700 µM).

Q: What about the “inhibition zone (IZ)” value (Candida dubliniensis) of the same compound?
A: Its value is 7 mm.

Q: What about the MIC (Candida albicans [1]) of the same compound?
A: Its MIC is 1250 µg/mL (≈ 8320 µM).

Q: And the MIC (Streptococcus agalactiae)?
A: The MIC was 256 to 512 µg/mL (≈ 1700 to 3410 µM).

Q: And the MIC50 (Streptococcus agalactiae)?
A: Its MIC50 is 256 µg/mL (≈ 1700 µM).

Q: What about the MIC90 (Streptococcus agalactiae) of the same compound?
A: Its MIC90 is 512 µg/mL (≈ 3410 µM).

Q: What about the MIC (Acinetobacter baumannii) of the same compound?
A: Its MIC is 64 to 256 µg/mL (≈ 426 to 1700 µM).

Q: What about the MIC50 (Acinetobacter baumannii) of the same compound?
A: The MIC50 was 128 µg/mL (≈ 852 µM).

Q: And the MIC90 (Acinetobacter baumannii)?
A: Its MIC90 is 256 µg/mL (≈ 1700 µM).

Q: And the logP [2]?
A: The logP was 3.5.

Q: With `OC(Cn1cncn1)(Cn1cncn1)c1ccc(F)cc1F` [FLUCONAZOLE] as the compound, how does the MIC (Candida albicans [1]) read?
A: Its MIC is 250 µg/mL (≈ 816 µM).
